One data set deals with NCI-H226. Description: Antiproliferative activity against human NCI-H226 cells assessed as cell growth inhibition. Format: functional. An outline of the steps:
(§1)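 Cell lines screened for growth inhibition and GI₅₀ derived. Each value is the mean of 3 independent experiments.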

Data set [1] is described as follows: Cytotoxicity against hepatocytes (unknown origin) assessed as cell growth by MTT assay relative to control. The arrangement: concentration or dose not given beside the values. The class given is cell-based, Hepatocyte. In general terms: Tetrazolium dyes change colour on reduction, which living cells bring about.
For the next data set, the system named is A549. The data set can be described thus: Antiproliferative activity against human A549 cells assessed as cell growth inhibition. The class given is functional. An outline of the steps: as §1
For a further data set, the system named is KB. Description: Antiproliferative activity against human KB cells assessed as cell growth inhibition. The class given is functional. In short, it runs like this:
as §1

A further data set has as its system HOP-62. Description: Antiproliferative activity against human HOP-62 cells assessed as cell growth inhibition. Format: functional. An outline of the steps:
as §1

A further data set deals with PC-3. The data set can be described thus: Antiproliferative activity against human PC-3 cells assessed as cell growth inhibition. The class given is functional. An outline of the steps:
as §1

For another data set, the system named is MCF7. Description: Antiproliferative activity against human MCF7 cells assessed as cell growth inhibition. Format: functional. An outline of the steps:
as §1

A short description of data set [2]: Antiproliferative activity against human GURAV cells assessed as cell growth inhibition. The class given is functional. An outline of the steps:
as §1

Data set [3] relates to K562. Description: Antiproliferative activity against human K562 cells assessed as cell growth inhibition. Format: functional. In short, it runs like this: as §1
In a further data set the test system is HL-60. The data set can be described thus: Antiproliferative activity against human HL-60 cells assessed as cell growth inhibition. Format: functional. In short, it runs like this: as §1
A further data set deals with U-937. The data set can be described thus: Antiproliferative activity against human U-937 cells assessed as cell growth inhibition. The class given is functional. In short, it runs like this: as §1
A further data set concerns Jurkat. Description: Antiproliferative activity against human Jurkat cells assessed as cell growth inhibition. Format: functional. An outline of the steps: as §1
The subject of another data set is MOLT-4. The data set can be described thus: Antiproliferative activity against human MOLT-4 cells assessed as cell growth inhibition. Format: functional. In short, it runs like this:
as §1

Data set [4] concerns K562. The data set can be described thus: Anticancer activity against human K562 cells assessed as cell growth inhibition at 1 uM by MTT assay relative to control. The class given is functional. The conditions noted are these: read-out: GI. In short, it runs like this:
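K562 cells given imatinib 1 µM or test compound 1 µM alone, or imatinib 1 µM plus test compound 1 µM. Proliferation read by MTT assay and expressed as % inhibition.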

`O=C(COc1ccc(/C=C2\SC(=O)NC2=O)cc1)Nc1nc2ccccc2s1`: the results for the GI50 in the data set with NCI-H226 and with A549 were 26.5 µM and 46.9 µM, respectively. Besides, the viability in [1] is more than 70%.
In the case of `O=C(COc1ccc(/C=C2\SC(=O)NC2=O)cc1)Nc1cccc([N+](=O)[O-])c1`, the 50% growth inhibitory concentration (GI50) with KB is more than 100 µM; in the data set with HOP-62, more than 100 µM; in the data set on PC-3, more than 100 µM; in the data set on MCF7, 58.5 µM; in data set [2] it was 71.5 µM; in the data set on K562 [3], 20.5 µM. Further, the viability in [1] was more than 70%.
As to `CCc1ccc(CCOc2ccc(CC3SC(=O)NC3=O)cc2)nc1` (stereo unspecified) [PIOGLITAZONE], the GI50 in the data set with K562 [3] came to 40.1 µM.
For the compound `O=C1NC(=O)/C(=C/c2ccc(OCC(=O)N3c4ccccc4Sc4ccccc43)cc2)S1`, the GI50 in the data set on NCI-H226 is 82.1 µM; in the data set with A549, more than 100 µM. Moreover, the viability in data set [1] was more than 70%.
In the case of `COc1cccc2c1C(=O)c1c(O)c3c(c(O)c1C2=O)C[C@@](O)(C(=O)CO)C[C@@H]3O[C@H]1C[C@H](N)[C@H](O)[C@H](C)O1` [DOXORUBICIN], the GI50 (in the data set with KB; in the data set on HOP-62; with PC-3; in the data set with MCF7; in data set [2]; in the data set on K562 [3]) was less than 0.1 µM throughout.
Take `O=C(COc1ccc(/C=C2\SC(=O)NC2=O)cc1)Nc1ncc([N+](=O)[O-])s1`: the viability in data set [1] is more than 70%.
Regarding `Cc1cccc(NC(=O)COc2ccc(/C=C3\SC(=O)NC3=O)cc2)n1`, the 50% growth inhibitory concentration (GI50) in the data set with KB was determined as 75 µM; in the data set on HOP-62, 81.4 µM; in the data set with PC-3, 58.3 µM; with MCF7 it was 28.3 µM; in [2] it was 60.9 µM; in the data set on K562 [3] it was 10.7 µM. Further, the viability in data set [1] was more than 70%.
Regarding `O=C(COc1ccc(/C=C2\SC(=O)NC2=O)cc1)Nc1ccc(C(F)(F)F)cc1Cl`, the GI50 was 78.6 µM with KB; more than 100 µM in the data set with HOP-62; more than 100 µM in the data set with PC-3; 67.4 µM with MCF7; 99.3 µM in data set [2]; 16.3 µM in the data set with K562 [3]. The viability in data set [1] was more than 70%.
As for `Cc1cnc(NC(=O)COc2ccc(/C=C3\SC(=O)NC3=O)cc2)s1`, the GI50 with NCI-H226 was 57.8 µM; in the data set with A549 it was 88.7 µM. For the same compound, the viability in data set [1] was more than 70%.
Regarding `O=C(COc1ccc(/C=C2\SC(=O)NC2=O)cc1)Nc1c(Cl)cccc1Cl`, the GI50 in the data set with KB was more than 100 µM; with HOP-62, more than 100 µM; with PC-3, more than 100 µM; in the data set with HL-60, 97.6 µM; in the data set on MCF7, 61.7 µM; in [2] it was 56.8 µM. Moreover, the GI50 is 6.7 µM in the data set on K562 [3], 60 µM in the data set on U-937, 21.9 µM in the data set with Jurkat and more than 100 µM with MOLT-4. Also, the viability in data set [1] is more than 70%.
Regarding `Cc1cccc2sc(NC(=O)COc3ccc(/C=C4\SC(=O)NC4=O)cc3)nc12`, the concentration for 50% growth inhibition (GI50) with KB was more than 100 µM; with HOP-62, more than 100 µM; with PC-3, more than 100 µM; in the data set on MCF7, 61.2 µM; in data set [2], 58.7 µM; with K562 [3], 45.8 µM. Moreover, the viability in [1] was more than 70%.
In the case of `O=C(COc1ccc(/C=C2\SC(=O)NC2=O)cc1)Nc1ccc([N+](=O)[O-])cc1`, the GI50 in the data set on KB is more than 100 µM; in the data set on HOP-62 it was more than 100 µM; in the data set with PC-3, more than 100 µM; in the data set on MCF7, 72.5 µM; in data set [2], more than 100 µM; with K562 [3], 29.5 µM. Moreover, the viability in [1] was more than 70%.
As to `O=C(COc1ccc(/C=C2\SC(=O)NC2=O)cc1)Nc1ccccc1`, the GI50 with KB was more than 100 µM; in the data set on HOP-62, more than 100 µM; in the data set on PC-3 it was more than 100 µM; in the data set with MCF7, 74.5 µM; in data set [2] it was 57 µM; in the data set on K562 [3], 17.6 µM. In addition, the viability in data set [1] was more than 70%.
In the case of `O=C(COc1ccc(/C=C2\SC(=O)NC2=O)cc1)Nc1ccc(Cl)cc1`, the GI50 with KB came to 50.3 µM; in the data set on HOP-62 it was 36.1 µM; in the data set with PC-3, 83.4 µM; with HL-60, 52.4 µM; in the data set with MCF7 it was 51.1 µM; in data set [2], 35.6 µM. Also, the GI50 is 7.4 µM with K562 [3], 46.3 µM in the data set with U-937, more than 100 µM with Jurkat and 42.7 µM with MOLT-4. Further, the viability in data set [1] was more than 70%.
Consider `O=C(COc1ccc(/C=C2\SC(=O)NC2=O)cc1)Nc1ccccn1`, for which the viability in [1] was more than 70%.
As to `Cc1ccc(NC(=O)COc2ccc(/C=C3\SC(=O)NC3=O)cc2)cc1Cl`, the concentration for 50% growth inhibition (GI50) with KB is 99.6 µM; in the data set on HOP-62 it was more than 100 µM; in the data set on PC-3, more than 100 µM; in the data set with MCF7 it was 61.8 µM; in data set [2], 71.4 µM; in the data set with K562 [3], 19.6 µM. The viability in data set [1] was more than 70%.
In the case of `Cc1cc(Br)ccc1NC(=O)COc1ccc(/C=C2\SC(=O)NC2=O)cc1`, the GI50 is more than 100 µM in the data set with KB; more than 100 µM in the data set with HOP-62; more than 100 µM in the data set on PC-3; 66.8 µM with MCF7; 69.7 µM in data set [2]; 20.7 µM in the data set with K562 [3]. The viability in data set [1] was more than 70%.
In the case of `CCCCC1=NC2(CCCC2)C(=O)N1NC(=O)COc1ccc(/C=C2\SC(=O)NC2=O)cc1`, in data set [1], the viability is more than 70%.
Still for that read-out and setting: under `Cc1c(NC(=O)COc2ccc(/C=C3\SC(=O)NC3=O)cc2)c(=O)n(-c2ccccc2)n1C` stands more than 70%; under `Cc1cc(NC(=O)COc2ccc(/C=C3\SC(=O)NC3=O)cc2)no1`, more than 70%.
Take `Cc1ccc(NC(=O)c2ccc(CN3CCN(C)CC3)cc2)cc1Nc1nccc(-c2cccnc2)n1` [IMATINIB]: in the data set on K562 [4], the inhibition of growth at 1 µM stood at 71%.
Consider `O=C(COc1ccc(/C=C2\SC(=O)NC2=O)cc1)Nc1ccc(Br)cc1`, for which the GI50 worked out at 32.1 µM with KB; 45.4 µM with HOP-62; 86.6 µM with PC-3; 55.1 µM in the data set on MCF7; 54.4 µM in data set [2]; 23.4 µM in the data set on K562 [3]. For the same compound, the viability in data set [1] was more than 70%.
On to `O=C(COc1ccc(/C=C2\SC(=O)NC2=O)cc1)Nc1ccc(F)cc1`, for which the GI50 is more than 100 µM in the data set on KB; 68 µM in the data set with HOP-62; more than 100 µM with PC-3; 61.1 µM in the data set on HL-60; 54.6 µM in the data set with MCF7; 56.8 µM in data set [2]. Moreover, the GI50 with K562 [3] was determined as 9.6 µM; with U-937, 63.9 µM; with Jurkat it was 59.9 µM; with MOLT-4, 53.5 µM. Further, the viability in [1] was more than 70%.
With `O=C(COc1ccc(/C=C2\SC(=O)NC2=O)cc1)Nc1c(F)cc(Br)cc1F`, the GI50 is more than 100 µM in the data set with KB; 75.2 µM with HOP-62; more than 100 µM in the data set with PC-3; 57.3 µM with MCF7; 64.1 µM in data set [2]; 23.1 µM with K562 [3]. Also, the viability in [1] was more than 70%.
As for `O=C1NC(=O)/C(=C/c2ccc(OCC(=O)N3C(=O)c4ccccc4S3(=O)=O)cc2)S1`, the viability in data set [1] is more than 70%.

A word on the GI50: it is the concentration that inhibits growth by half. As usually defined, the viability is a per cent measure of how many cells are alive, often set against a control.

The values above are taken from ChEMBL document CHEMBL4665832, “Benzylidene thiazolidinediones: Synthesis, in vitro investigations of antiproliferative mechanisms and in vivo efficacy determination in combination with Imatinib” (Bioorg Med Chem Lett, 2020).
